Results from paper PMC5801006 (European journal of medicinal chemistry, 2017).
Where two headings read alike, the source gives them in different places.

Experiments:
KP02 = assay: MTT viability, 48 h; assay type: cell-based, mouse; conditions: read-out: Activity, EC50 KP02
KP02 tumor cells = assay: ROS involvement: MTT viability with antioxidants α-tocopherol or NAC; assay type: cell-based, mouse; conditions: KP02, 4 μM compound 48 h; for Rescue of cell death by α-tocopherol: 100 μM α-tocopherol 1 hour prior; for Rescue of cell death by NAC: 100 μM NAC
AsPC1 = assay: MTT viability, 48 h; assay type: cell-based, human; conditions: read-out: Activity, EC50 AsPC1
Panc-1 = assay: MTT viability, 48 h; assay type: cell-based, human; conditions: read-out: Activity, EC50 Panc-1
BxPC3 = assay: MTT viability, 48 h; assay type: cell-based, human; conditions: read-out: Activity, EC50 BxPC3
MIAPaCa-2 = assay: MTT viability, 48 h; assay type: cell-based, human; conditions: read-out: Activity, EC50 MIAPaCa-2, 48 hr treatment
Panc02 = assay: MTT viability, 48 h; assay type: cell-based, mouse; conditions: read-out: Activity, EC50 Panc02
KP02 tumors = assay: In vivo tumor growth, subcutaneous KP02 tumors in C57BL/6 mice
[1] = system: pancreatic cancer cell lines
KCKO = assay: MTT viability, 48 h; assay type: cell-based, mouse; conditions: read-out: Activity, EC50 KCKO
[2] = assay type: in vivo; conditions: for Treatment-related deaths: 750 nmol/100μL i.p. daily for two weeks; for PCV: 7 at 750nmol/100μL, 1 and 2 at 1500nmol/100 μL, 2 weeks, n = 3, control 47.5 ± 3; for Necropsy/histology findings (pulmonary metastases, nephropathy) / Mouse weight at necropsy: after 2 weeks daily i.p. treatment; for Mouse weight at necropsy: vehicle 19.5± 0.5
[3] = system: mitochondrial superoxide in KP02 cells; assay: Mitochondrial superoxide detection; assay type: cell-based, mouse; conditions: KP02, 50 μM, 2 hours, MitoSOX Red
Procedure, shortened: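 KP02 cells seeded in 12-well plates 24 h ahead, then exposed to 50 μM test compound for 2 h at 37 °C, with or without α-tocopherol. Stained with MitoSOX Red (5 μM); after 2 h, washed with PBS, harvested with trypsin/EDTA and washed again. Oxidised dye (emission ~580 nm) read by flow cytometry in FL3 as mean fluorescence intensity. Triplicates.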

σ1 receptor = σ1 receptor (Homo sapiens, UniProt Q99720); assay: σ1 binding by flow cytometry in MCF7σ1 cells; conditions: displacement of σ1 fluorescent compound, 0.1 nmol/L-10 μM
Procedure, shortened: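 MCF7 cells engineered for σ1 (DMEM, 10% FBS) incubated with test compound at 0.1, 1, 10, 100 nmol/L, 1 and 10 μM. Then 100 nmol/L σ1 fluorescent probe added for 75 min at 37 °C, with F390 (10 μM) co-incubated to mask σ2. Cells washed twice with PBS, detached (10 min, 37 °C), pelleted and resuspended in PBS. Fluorescence read by flow cytometry through a 530 nm band-pass filter, 50,000 events per sample.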

caspase-3 in KP02 cells = assay: Caspase-3 activation; assay type: cell-based, mouse; conditions: KP02, 25 μM, 5 hours, relative to vehicle
Procedure, shortened: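 KP02 cells (DMEM/Ham's F-12 1:1, 10% FBS, 37 °C, 5% CO2) seeded at 1 × 10^4/well 24 h before treatment. Exposed to 25 μM test compound for 5 h, with or without α-tocopherol (100 μM) or Z-DEVD-FMK (1 μM). Caspase-Glo reagent with luminogenic caspase substrate added, shaken 30 s, then 90 min at room temperature. Luminescence read relative to DMSO-treated cells. Triplicates; n ≥ 3 independent experiments, mean ± SEM.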

P-gp = P-gp (Homo sapiens, UniProt P08183); assay: Calcein-AM assay in MDCK-MDR1 cells; assay type: cell-based; conditions: n.a. = not active, mean of n ≥ 3 ± SEM
[4] = system: pancreatic cancer cell lines; assay: MTT viability, summary over the panel of pancreatic cancer cell lines; conditions: 48 h, read-out: Cytotoxic EC50 values in most of the cell lines studied
[5] = 750 nmol/100μL vehicle i.p. daily for two weeks, vehicle mean 596 mm^3
[6] = 1500 nmol/100μL vehicle i.p. daily for two weeks, vehicle mean 592 mm^3

Chain of P-gp (P08183 whole entry): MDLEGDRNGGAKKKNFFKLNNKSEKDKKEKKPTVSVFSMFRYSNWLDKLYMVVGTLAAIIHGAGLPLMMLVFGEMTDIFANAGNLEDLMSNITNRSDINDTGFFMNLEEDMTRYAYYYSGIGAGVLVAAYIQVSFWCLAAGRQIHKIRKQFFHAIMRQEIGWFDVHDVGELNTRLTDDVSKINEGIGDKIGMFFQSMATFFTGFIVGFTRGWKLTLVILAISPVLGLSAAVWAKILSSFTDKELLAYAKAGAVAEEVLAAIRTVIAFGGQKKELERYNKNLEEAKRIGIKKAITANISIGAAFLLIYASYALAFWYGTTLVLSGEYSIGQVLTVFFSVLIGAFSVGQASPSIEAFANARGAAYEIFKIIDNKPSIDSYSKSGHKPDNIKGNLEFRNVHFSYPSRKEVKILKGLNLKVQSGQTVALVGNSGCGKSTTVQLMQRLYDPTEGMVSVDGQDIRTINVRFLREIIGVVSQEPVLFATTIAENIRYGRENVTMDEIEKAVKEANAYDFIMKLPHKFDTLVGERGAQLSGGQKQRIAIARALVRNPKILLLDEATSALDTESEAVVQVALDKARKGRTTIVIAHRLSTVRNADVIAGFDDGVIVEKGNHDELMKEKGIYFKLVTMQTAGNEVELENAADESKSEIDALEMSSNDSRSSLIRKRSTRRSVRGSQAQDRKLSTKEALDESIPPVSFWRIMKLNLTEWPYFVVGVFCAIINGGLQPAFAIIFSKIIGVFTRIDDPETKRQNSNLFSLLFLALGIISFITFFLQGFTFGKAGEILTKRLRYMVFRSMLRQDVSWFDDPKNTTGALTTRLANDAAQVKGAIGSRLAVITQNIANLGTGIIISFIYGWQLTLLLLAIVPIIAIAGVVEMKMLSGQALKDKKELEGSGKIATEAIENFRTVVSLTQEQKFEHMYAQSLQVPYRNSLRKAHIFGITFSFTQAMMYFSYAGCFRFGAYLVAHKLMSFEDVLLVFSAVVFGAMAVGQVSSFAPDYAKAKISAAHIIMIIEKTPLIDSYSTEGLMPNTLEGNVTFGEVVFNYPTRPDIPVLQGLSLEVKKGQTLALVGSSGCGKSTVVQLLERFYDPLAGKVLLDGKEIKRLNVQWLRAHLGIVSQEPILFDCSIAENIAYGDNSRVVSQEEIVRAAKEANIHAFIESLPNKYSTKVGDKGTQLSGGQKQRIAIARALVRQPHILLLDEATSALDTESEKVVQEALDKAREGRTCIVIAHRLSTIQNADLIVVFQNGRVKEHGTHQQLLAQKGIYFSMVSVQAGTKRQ
Chain of σ1 receptor (Q99720 whole entry): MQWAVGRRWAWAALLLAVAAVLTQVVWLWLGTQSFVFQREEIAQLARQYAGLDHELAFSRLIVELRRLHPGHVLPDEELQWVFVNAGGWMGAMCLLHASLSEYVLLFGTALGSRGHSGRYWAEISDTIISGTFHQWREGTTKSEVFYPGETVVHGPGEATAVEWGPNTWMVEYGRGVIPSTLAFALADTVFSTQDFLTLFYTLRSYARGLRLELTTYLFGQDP

Compound	Rescue of cell death by α-tocopherol (KP02 tumor cells)	EC50 (MIAPaCa-2) [µM]	Mean tumor volume after conclusion of treatment (KP02 tumors; [5])	PCV [2] [%]	Necropsy/histology findings (pulmonary metastases, nephropathy) [2]	Mouse weight at necropsy [2] [grams]	Interaction with the σ1 receptor (σ1 receptor)	Increase of caspase-3 activity (caspase-3 in KP02 cells)	EC50 (KP02; Mus musculus, 48 h) [µM]	EC50 (AsPC1; Homo sapiens, ASPC1, 48 h) [µM]	EC50 (BxPC3; Homo sapiens, BXPC-3, 48 h) [µM]	P-gp EC50 (P-gp)	EC50 (Panc02; Mus musculus, Panc02, 48 h) [µM]	EC50 (KCKO; Mus musculus, 48 h) [µM]	also measured
(Z)-2-[1-[4-(4-Cyclohexylpiperazin-1-yl)butyl]-2-oxoindolin-3-ylidene]-N,N-dimethylhydrazinecarbothioamide [Compound 2]	rescued the pancreatic cancer cells	10.8 ± 1.3	statistically similar to vehicle	51 ± 3.8	not noticed	19 ± 1	ruled out	6 fold	–	–	–	–	–	–	EC50 (KP02; 48 hr treatment, MTT): 7.32 ± 0.8 µM; EC50 (AsPC1; 48 hr treatment, MTT): 3.86 ± 0.2 µM; EC50 (Panc-1; 48 hr treatment, MTT): 8.73 ± 0.8 µM; EC50 (BxPC3; 48 hr treatment, MTT): 6.15 ± 0.6 µM; EC50 (Panc02; 48 hr treatment, MTT): 1.17 ± 0.4 µM; Mean tumor volume after conclusion of treatment (KP02 tumors; [6]): 196 mm^3; EC50 [1]: 1.17 to 14.7 µM; EC50 (KCKO; 48 hr treatment, MTT): 6.18 ± 0.3 µM; Treatment-related deaths [2]: without experiencing any treatment-related deaths; Mitochondrial superoxide production, increase of mean fluorescence intensity [3]: 20 fold
NC(=S)N/N=C1\C(=O)Nc2ccccc21 [Compound 8, (Z)-2-(2-Oxoindolin-3-ylidene)hydrazinecarbothioamide]	–	–	–	–	–	–	–	–	> 100	> 100	> 100	completely abolished the interaction with the P-gp	> 100	> 100	–
CCCCN1CCN(C2CCCCC2)CC1 [Compound 11, 1-Butyl-4-cyclohexyl-piperazine]	–	–	–	–	–	–	–	–	> 100	> 100	> 100	complete loss of interaction with P-gp	> 100	> 100	–
CN(C)C(=S)N/N=C1\C(=O)Nc2ccccc21 [Compound 7, (Z)-N,N-Dimethyl-2-(2-oxoindolin-3-ylidene)hydrazinecarbothioamide]	no cells were rescued	18.3 ± 2.1	328 mm^3	42.65 ± 2.85	foci of pulmonary metastases of the implanted tumor and a mild chronic progressive nephropathy	19.5 ± 0.5	ruled out	did not activate the caspase-3 at all	2.83 ± 0.6	2.17 ± 0.3	2.52 ± 0.5	completely abolished the interaction with the P-gp	1.21 ± 0.1	3.14 ± 0.4	Rescue of cell death by NAC (KP02 tumor cells): even higher levels of cell death; EC50 [4]: 1.21 to 3.14 µM; EC50 (Panc-1; Homo sapiens, PANC-1, 48 h): > 100 µM
CCCCN1CCc2cc(OC)c(OC)cc2C1 [Compound 10, N-Butyl-6,7-dimethoxy-1,2,3,4-tetrahydroisoquinoline]	–	–	–	–	–	–	–	–	> 100	> 100	> 100	–	> 100	> 100	–
COc1cc2c(cc1OC)C(=O)N(CCCCN1C(=O)/C(=N\NC(=S)N(C)C)c3ccccc31)CC2 [Compound 9, (Z)-2-(1-(4-(6,7-Dimethoxy-1-oxo-3,4-dihydroisoquinolin-2(1H)-yl)butyl)-2-oxoindolin-3-ylidene)-N,N-dimethylhydrazinecarbothioamide]	rescued the pancreatic cancer cells	–	–	–	–	–	–	did not activate the caspase-3 at all	5.62 ± 1.1	5.74 ± 0.5	5.93 ± 0.7	–	2.18 ± 0.3	4.51 ± 0.8	Rescue of cell death by NAC (KP02 tumor cells): even higher levels of cell death
(Z)-2-(1-(4-(6,7-Dimethoxy-3,4-dihydroisoquinolin-2(1H)-yl)butyl)-2-oxoindolin-3-ylidene)-N,N-dimethylhydrazinecarbothioamide [Compound 1]	rescued the pancreatic cancer cells	14.6 ± 2.2	statistically similar to vehicle	45.45 ± 4.15	not noticed	17.5 ± 0.5	ruled out	did not activate the caspase-3 at all	–	–	–	–	–	–	EC50 (KP02; 48 hr treatment, MTT): 6.92 ± 0.9 µM; EC50 (AsPC1; 48 hr treatment, MTT): 2.01 ± 0.6 µM; EC50 (Panc-1; 48 hr treatment, MTT): 14.6 ± 2.1 µM; EC50 (BxPC3; 48 hr treatment, MTT): 2.34 ± 0.8 µM; EC50 (Panc02; 48 hr treatment, MTT): 1.33 ± 0.2 µM; Mean tumor volume after conclusion of treatment (KP02 tumors; [6]): 205 mm^3; EC50 [1]: 1.17 to 14.7 µM; EC50 (KCKO; 48 hr treatment, MTT): 6.49 ± 1 µM; Treatment-related deaths [2]: without experiencing any treatment-related deaths; Mitochondrial superoxide production, increase of mean fluorescence intensity [3]: 6 fold
